Reference: ChEMBL document CHEMBL4390637, “Design, synthesis and biological evaluation of novel inhibitors against cyanobacterial pyruvate dehydrogenase multienzyme complex E1” (Bioorg Med Chem, 2019)

Experiments:
[1] = Inhibition of Synechocystis sp. PCC6803 PDHC-E1 expressed in Escherichia coli BL-21 (DE3) using 6-DCIP and pyruvate incubated for 5 mins; design: species or system Synechocystis sp. PCC 6803
Method in brief: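 Recombinant Cy-PDHc E1 (E. coli BL-21 (DE3) with GroEL/GroES chaperones, Ni-NTA purified) assayed by DCIP reduction in 50 mM K3PO4 pH 7.2, 0.375 mM DCIP, 0.1 mg/ml enzyme, 200 µM ThDP plus inhibitor, 5 min at 37 °C before saturating pyruvate; IC50 values as means ± SD, n = 3.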

[2] = test system: Synechocystis sp. PCC 6803; assay: Inhibition of Synechocystis sp. PCC6803 PDHC-E1 expressed in Escherichia coli BL-21 (DE3) at 100 uM using 6-DCIP and pyruvate incubated for 5 mins relative to untreated control
Method in brief: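 His-tagged Cy-PDHc E1 co-expressed with GroEL/GroES in E. coli BL-21 (DE3), Ni-NTA purified. Mix: 50 mM K3PO4 pH 7.2, 0.375 mM DCIP, 0.1 mg/ml enzyme, 200 µM ThDP, compound 100 μM; preincubated 5 min at 37 °C, reaction started with saturating pyruvate; percent inhibition reported.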

[3] = species on record: Sus scrofa; assay: Inhibition of porcine PDHc-E1 at 100 uM using MTT and phenazine methosulfate incubated for 3 mins relative to untreated control
Method in brief: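 Porcine PDHc E1 activity followed by MTT reduction at 566 nm. Mix: 1.0 mM MgCl2, 0.2 mM ThDP, 0.5 mM MTT, 6.5 mM PMS, 50 mM K3PO4 pH 7.0, 0.75 mg/mL enzyme, compound at 100 μM final; 3 min at 37 °C, then 2 mM sodium pyruvate added to start; percent inhibition reported.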

[4] = test system: Synechocystis sp. PCC 6803; assay: Growth inhibition of Synechocystis sp. PCC6803 incubated for 7 days; format: functional, organism-based
[5] = test system: Microcystis aeruginosa; assay: Growth inhibition of Microcystis aeruginosa FACHB905 incubated for 7 days; format: functional, organism-based
Method in brief: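 Cyanobacteria grown in BG11 medium at 28 °C on a 12 h light/12 h dark cycle for 7 days to logarithmic phase. A 1% inoculum was transferred into fresh medium containing compound at different concentrations and cultured 7 days. OD680 was read, then inhibition rate and EC50 were calculated. Values are means, n = 3.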

[6] = Synechocystis sp. PCC 6803, 168 h
[7] = Microcystis aeruginosa, FACHB905, 168 h

Molecule | IC50 [1] | inhibition [2] | inhibition [3] | EC50 [4, 6] | EC50 [5, 7] | EC50 [4] | EC50 [5]
Cc1ncc(Cn2nnc(COC(=O)c3cccc(Cl)c3)c2I)c(N)n1 | 1.79 µM | 98.7% | 5.13% | 1.16 µM | 0.74 µM |  | 
Cc1ccc(C(=O)OCc2cn(Cc3cnc(C)nc3N)nn2)cc1 | 4.48 µM | 95.3% |  | 1.43 µM | 1.2 µM |  | 
Cc1ccc(C(=O)OCc2nnn(Cc3cnc(C)nc3N)c2I)cc1 | 1.88 µM | 97.1% |  | 1.14 µM | 0.85 µM |  | 
Cc1ncc(Cn2nnc(COC(=O)c3ccccc3)c2I)c(N)n1 | 1.94 µM | 96.5% | 21% | 1.44 µM | 0.99 µM |  | 
Cc1ncc(Cn2cc(COC(=O)c3cccc(Cl)c3)nn2)c(N)n1 | 3.73 µM | 93.2% | 9.62% | 1.81 µM | 1.29 µM |  | 
Cc1ncc(Cn2cc(COc3ccc([N+](=O)[O-])cc3)nn2)c(N)n1 | > 100 µM | 8.64% |  | > 100 µM | > 100 µM |  | 
Cc1ncc(Cn2cc(COc3ccc(Cl)cc3)nn2)c(N)n1 | > 100 µM | 29.6% |  | > 100 µM | > 100 µM |  | 
Cc1ncc(Cn2cc(COc3ccc(F)cc3)nn2)c(N)n1 | > 100 µM | 16.2% |  | > 100 µM | > 100 µM |  | 
Cc1ncc(Cn2cc(COC(=O)c3ccc([N+](=O)[O-])cc3)nn2)c(N)n1 | 3.57 µM | 95.7% | 13.5% | 1.64 µM | 1.33 µM |  | 
Cc1ncc(Cn2nnc(COC(=O)c3ccc(F)cc3)c2I)c(N)n1 | 1.61 µM | 95.4% | 15.3% | 0.84 µM | 0.78 µM |  | 
Cc1ncc(Cn2nnc(COC(=O)c3ccc([N+](=O)[O-])cc3)c2I)c(N)n1 | 1.69 µM | 99.2% | 10.4% | 1.09 µM | 0.95 µM |  | 
Cc1ncc(Cn2cc(COC(=O)c3ccc(Cl)cc3)nn2)c(N)n1 | 3.55 µM | 94.2% |  | 2.25 µM | 1.11 µM |  | 
Cc1ncc(Cn2cc(COC(=O)c3ccccc3Cl)nn2)c(N)n1 | 3.37 µM | 97.8% | 7.31% | 2.44 µM | 1.43 µM |  | 
Cc1ncc(Cn2nnc(COC(=O)c3ccccc3Cl)c2I)c(N)n1 | 1.48 µM | 98.9% | 9.5% | 1.17 µM | 0.9 µM |  | 
CUPRIC SULFATE |  |  |  |  |  | 1.47 µM | 1.77 µM
Cc1ncc(Cn2nnc(COC(=O)c3ccc(Cl)cc3)c2I)c(N)n1 | 2.35 µM | 95.6% |  | 0.9 µM | 1.06 µM |  | 
Cc1ncc(Cn2cc(COc3ccccc3)nn2)c(N)n1 | > 100 µM | 19% |  | > 100 µM | > 100 µM |  | 
Cc1ncc(Cn2cc(COC(=O)c3ccccc3)nn2)c(N)n1 | 3.58 µM | 95.5% | 15.9% | 1.66 µM | 1.17 µM |  | 
Cc1ncc(Cn2cc(COC(=O)c3ccc(F)cc3)nn2)c(N)n1 | 3.88 µM | 99.5% | 17.8% | 2.11 µM | 1.22 µM |  | 
